Reference: ChEMBL document CHEMBL1156498, “4-Hydroxynonenal, an endogenous aldehyde, causes pain and neurogenic inflammation through activation of the irritant receptor TRPA1” (Proc Natl Acad Sci U S A, 2007)
Calls of active or inactive are those of the source. The rule behind the calls is not given here.

Columns and labels:
Spinal cord [1] = experiment: Induction of neurogenic inflammation in capsaicin desensitized rat dorsal spinal cord assessed as substance P release per 20 mins at 10 uM; type: functional
In short: (§1)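 Rat lumbar dorsal spinal cord or esophagus slices (~0.4 mm), superfused in Krebs' solution at 37°C after 60 min stabilization. Tissue desensitized beforehand with 10 μM capsaicin for 20 min. Fractions collected at 10-min intervals into ethanoic acid (final 2 N), freeze-dried, and assayed for SP or CGRP immunoreactivity. Results in fmol/g/20 min, at least four experiments.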

Spinal cord [2] = experiment: Induction of neurogenic inflammation in rat dorsal spinal cord assessed as CGRP release per 20 mins at 10 uM in calcium free medium; type: functional
In short: (§2)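 Rat dorsal spinal cord or esophagus slices superfused in Krebs' solution at 37°C, with extracellular Ca2+ chelated by 2 mM EGTA added to the bath. Fractions collected every 10 min into ethanoic acid (final 2 N), freeze-dried, and assayed for SP or CGRP immunoreactivity. Results in fmol/g/20 min, at least four experiments.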

Esophagus [3] = experiment: Induction of neurogenic inflammation in capsaicin desensitized rat esophagus assessed as substance P release per 20 mins at 50 uM; type: functional; in short: as §1
Esophagus [4] = experiment: Induction of neurogenic inflammation in rat esophagus assessed as CGRP release per 20 mins at 50 uM; type: functional
In short: (§3)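 Rat lumbar dorsal spinal cord or esophagus slices (~0.4 mm), stabilized 60 min in Krebs' solution at 37°C, then superfused. Fractions collected at 10-min intervals into ethanoic acid (final 2 N), freeze-dried, reconstituted, and assayed for SP or CGRP immunoreactivity. Results in fmol/g/20 min, at least four experiments.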

Esophagus [5] = experiment: Induction of neurogenic inflammation in rat esophagus assessed as CGRP release per 20 mins at 50 uM in calcium free medium; type: functional; in short: as §2
Esophagus [6] = experiment: Induction of neurogenic inflammation in capsaicin desensitized rat esophagus assessed as CGRP release per 20 mins at 50 uM; type: functional; in short: as §1
Esophagus [7] = experiment: Induction of neurogenic inflammation in rat esophagus assessed as substance P release per 20 mins at 50 uM in calcium free medium; type: functional; in short: as §2
Esophagus [8] = experiment: Induction of neurogenic inflammation in rat esophagus assessed as substance P release per 20 mins at 50 uM; type: functional; in short: as §3
Spinal cord [9] = experiment: Induction of neurogenic inflammation in capsaicin desensitized rat dorsal spinal cord assessed as CGRP peptide release per 20 mins at 10 uM; type: functional; in short: as §1
Spinal cord [10] = experiment: Induction of neurogenic inflammation in rat dorsal spinal cord assessed as substance P release per 20 mins at 10 uM in calcium free medium; type: functional; in short: as §2
Spinal cord [11] = experiment: Induction of neurogenic inflammation in rat dorsal spinal cord assessed as CGRP peptide release per 20 mins at 10 uM; type: functional; in short: as §3
Spinal cord [12] = experiment: Induction of neurogenic inflammation in rat dorsal spinal cord assessed as substance P release per 20 mins at 10 uM; type: functional; in short: as §3
Mus musculus [13] = organism: Mus musculus; experiment: Inhibition of capsaicin-induction of paw lifting in Swiss mouse; type: functional, organism-based
In short: (§4)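 Mouse nocifensive test: intraplantar capsaicin (0.1 nmol/20 μl, in 4% DMSO) or HNE (120 nmol/20 μl, in saline), with camphor, gentamycin or capsazepine co-injected intraplantar. Licking/lifting time recorded for 5 min; vehicle controls. Mean ± SEM; ANOVA with Bonferroni.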

[14] = molecular target: Transient receptor potential cation channel subfamily A member 1 (Rattus norvegicus) (UniProt Q6RI86); experiment: Activity at TRPA1 channel in rat dorsal root ganglion neurons assessed as attenuation of capsaicin-induced intracellular calcium; type: tissue-based
In short: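 Cultured rat DRG neurons, Fura2/AM calcium imaging. Capsaicin (0.1 μM)-evoked [Ca2+]i responses measured in the presence of TRPA1 antagonists.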

Mus musculus [15] = organism: Mus musculus; experiment: Attenuation of capsaicin-induction of paw lifting in Swiss mouse; type: functional, organism-based; in short: as §4
Rattus norvegicus [16] = organism: Rattus norvegicus; experiment: Reduction of capsaocin-induction of allodynia in rat
Spinal cord [17] = experiment: Induction of neurogenic inflammation in rat dorsal spinal cord assessed as CGRP peptide release for 20 mins; type: functional, tissue-based
In short: (§5)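 Rat lumbar dorsal spinal cord or esophagus slices (≈0.4 mm), stabilized 60 min in Krebs' solution at 37°C. Agonist superfused 20 min (HNE 50 or 100 μM). Fractions collected every 10 min into ethanoic acid (final 2 N), freeze-dried, and assayed for SP- or CGRP-like immunoreactivity (fmol/g/20 min). Controls: capsaicin desensitization (10 μM, 20 min) or 2 mM EGTA. n ≥ 4 slices; mean ± SEM.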

[18] = molecular target: T1, Transient receptor potential cation channel subfamily A member 1 (Rattus norvegicus, UniProt Q6RI86); experiment: Agonist activity at rat TRPA1 channel expressed in tetracycline induced HEK293 cells assessed as increase in intracellular calcium; type: functional, cell-based
In short: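 Stable HEK293 FLPTREX line carrying HA-tagged rat TRPA1 under a tetracycline-inducible promoter. Expression induced with 0.1 μg/ml tetracycline 16 h before the assay. Fura2/AM [Ca2+]i read on a multiwell fluorescence plate reader, 30,000 cells per well, 10–100 μM, n = 4 wells per concentration, EC50 derived.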

[19] = molecular target: Transient receptor potential cation channel subfamily A member 1 (Rattus norvegicus) (UniProt Q6RI86); experiment: Agonist activity at rat TRPA1 channel expressed in HEK293 cells assessed as increase in intracellular calcium; type: functional, cell-based
In short: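 Stable Flp-In HEK293 line expressing C-terminally HA11-tagged rat TRPA1 under a tetracycline-inducible promoter, induced with 0.1 μg/ml tetracycline 16 h before testing. Uninduced and vector-control cells also tested. Fura2/AM [Ca2+]i read in a fluorescence plate reader, 30,000 cells per well, n = 4 wells per concentration. Concentration–response used to derive EC50.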

[20] = molecular target: Transient receptor potential cation channel subfamily A member 1 (Homo sapiens) (UniProt O75762); experiment: Agonist activity at human TRPA1 channel expressed in xenopus oocytes assessed as membrane currents by two electrode voltage-clamp technique; type: functional, cell-based; details: Oocyte
In short: (§6)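 Two-electrode voltage clamp at +70 mV holding potential on Xenopus oocytes expressing human TRPA1, with voltage ramps for current–voltage relationships. Agonist challenge followed by ruthenium red (10 μM) block; 2-aminoethyl diphenylborinate (200 μM) used as reference agonist.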

[21] = molecular target: Transient receptor potential cation channel subfamily A member 1 (Homo sapiens) (UniProt O75762); experiment: Reversal of activation of human TRPA1 channel expressed in xenopus oocytes by two electrode voltage-clamp technique in presence of ruthenium red; type: cell-based; details: Oocyte; in short: as §6
[22] = molecular target: T1, Transient receptor potential cation channel subfamily A member 1; experiment: Activation of TRPA1 channel in rat dorsal root ganglion neurons assessed as increase in intracellular calcium level; type: tissue-based
In short: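 Rat DRG neurons in culture, loaded with Fura2/AM and read by ratiometric calcium imaging. Agonist applied in the bath at 30–500 μM, with a concentration-response used to derive the EC50. n ≥ 22 cells.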

[23] = molecular target: Transient receptor potential cation channel subfamily A member 1 (Rattus norvegicus) (UniProt Q6RI86); experiment: Activation of TRPA1 channel in rat dorsal root ganglion neurons assessed as increase in intracellular calcium level at 50 uM; type: tissue-based
In short: (§7)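 Cultured rat dorsal root ganglion neurons loaded with Fura2/AM. HNE bath-applied across 30–500 μM. Ratiometric calcium imaging of the rise in [Ca2+]i, with capsaicin response recorded. Dose–response curve built from n ≥ 22 cells; mean ± SEM.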

[24] = molecular target: Transient receptor potential cation channel subfamily A member 1 (Rattus norvegicus) (UniProt Q6RI86); experiment: Activation of TRPA1 channel in rat dorsal root ganglion neurons assessed as increase in intracellular calcium level at 300 uM; type: tissue-based; in short: as §7
[25] = molecular target: Transient receptor potential cation channel subfamily A member 1 (Rattus norvegicus) (UniProt Q6RI86); experiment: Reversal of activation of TRPA1 channel in rat dorsal root ganglion neurons at 100 uM by calcium imaging in presence of ruthenium red; type: tissue-based
In short: (§8)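 Cultured rat DRG neurons, Fura2/AM ratiometric calcium imaging. HNE 100 μM-evoked [Ca2+]i rise measured with ruthenium red (1 μM), (+) camphor (1 mM), gentamycin (100 μM) or capsazepine (10 μM), each versus vehicle. n ≥ 22 cells; mean ± SEM; Bonferroni test.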

[26] = molecular target: Transient receptor potential cation channel subfamily A member 1 (Rattus norvegicus) (UniProt Q6RI86); experiment: Reversal of activation of TRPA1 channel in rat dorsal root ganglion neurons at 100 uM by calcium imaging in presence of camphor; type: tissue-based; in short: as §8
[27] = molecular target: Transient receptor potential cation channel subfamily A member 1 (Rattus norvegicus) (UniProt Q6RI86); experiment: Reversal of activation of TRPA1 channel in rat dorsal root ganglion neurons at 100 uM by calcium imaging in presence of gentamycin; type: tissue-based; in short: as §8
[28] = molecular target: Transient receptor potential cation channel subfamily A member 1 (Rattus norvegicus) (UniProt Q6RI86); experiment: Reversal of activation of TRPA1 channel in rat dorsal root ganglion neurons at 100 uM by calcium imaging in presence of capsazepine; type: tissue-based; in short: as §8
Rattus norvegicus [29] = experiment: Increase in plasma extravasation in intraplantar dosed rat hind paw; type: functional, organism-based
In short: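 Male Sprague–Dawley rats (250 g) given Evans Blue (30 mg/kg) into the tail vein 1 min before intraplantar HNE (60–150 nmol in 30 μl) or vehicle. Killed by exsanguination at 30 min; paw skin dye extracted in formamide 48 h at room temperature in the dark and read at 620 nm, expressed as ng/g wet tissue. SR140333 (1.6 μmol/kg i.v.) given 15 min before. n ≥ 4.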

Mus musculus [30] = organism: Mus musculus; experiment: Induction of paw licking in Swiss mouse; type: functional, organism-based
In short: (§9)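 Male Swiss mice injected intraplantar with HNE at 15–240 nmol in 20 μl saline, then placed in a chamber. Total time licking and lifting the injected paw recorded for 5 min.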

Mus musculus [31] = organism: Mus musculus; experiment: Induction of paw lifting in Swiss mouse; type: functional, organism-based; in short: as §9
Mus musculus [32] = organism: Mus musculus; experiment: Reversal of induction of paw lifting in Swiss mouse at 15 to 240 nmol/paw in presence gentamycin; type: functional, organism-based; in short: as §4
Mus musculus [33] = experiment: Induction of paw licking in intraplantarly dosed Swiss mouse at 120 nmol/paw; type: functional, organism-based
In short: (§10)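 Male Swiss mice injected intraplantar with HNE 120 nmol in 20 μl 0.9% saline. Time spent licking and lifting the injected paw recorded for 5 min immediately after injection; vehicle controls.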

Mus musculus [34] = experiment: Induction of paw lifting in intraplantarly dosed Swiss mouse at 120 nmol/paw; type: functional, organism-based; in short: as §10
Mus musculus [35] = experiment: Induction of paw licking in intraplantarly dosed TRPA1-deficient Swiss mouse at 120 nmol/paw; type: functional, organism-based
In short: (§11)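 Male TRPA1-deficient mice and wild-type littermates (about 30 g) injected intraplantar with HNE 120 nmol in 20 μl 0.9% saline. Total licking/lifting time recorded for 5 min, scored blind to genotype. n = 6 per group; single-factor ANOVA.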

Mus musculus [36] = experiment: Induction of paw lifting in TRPA1-deficient intraplantarly dosed Swiss mouse at 120 nmol/paw; type: functional, organism-based; in short: as §11
Spinal cord [37] = experiment: Induction of neurogenic inflammation in rat dorsal spinal cord assessed as substance P release for 20 mins; type: functional, tissue-based; in short: as §5
Esophagus [38] = experiment: Induction of neurogenic inflammation in rat esophagus assessed as substance P release for 20 mins; type: functional, tissue-based; in short: as §5
Esophagus [39] = experiment: Induction of neurogenic inflammation in rat esophagus assessed as CGRP peptide release for 20 mins; type: functional, tissue-based; in short: as §5
Rattus norvegicus [40] = organism: Rattus norvegicus; experiment: Induction of allodynia in rat
Rattus norvegicus [41] = organism: Rattus norvegicus; experiment: Reversal of induction of allodynia in rat in presence of camphor
Rattus norvegicus [42] = organism: Rattus norvegicus; experiment: Reversal of induction of allodynia in rat in presence of gentamycin
Rattus norvegicus [43] = organism: Rattus norvegicus; experiment: Reversal of induction of allodynia in rat in presence of capsazepine

Transient receptor potential cation channel subfamily A member 1 (Rattus norvegicus), sequence (Q6RI86 whole entry): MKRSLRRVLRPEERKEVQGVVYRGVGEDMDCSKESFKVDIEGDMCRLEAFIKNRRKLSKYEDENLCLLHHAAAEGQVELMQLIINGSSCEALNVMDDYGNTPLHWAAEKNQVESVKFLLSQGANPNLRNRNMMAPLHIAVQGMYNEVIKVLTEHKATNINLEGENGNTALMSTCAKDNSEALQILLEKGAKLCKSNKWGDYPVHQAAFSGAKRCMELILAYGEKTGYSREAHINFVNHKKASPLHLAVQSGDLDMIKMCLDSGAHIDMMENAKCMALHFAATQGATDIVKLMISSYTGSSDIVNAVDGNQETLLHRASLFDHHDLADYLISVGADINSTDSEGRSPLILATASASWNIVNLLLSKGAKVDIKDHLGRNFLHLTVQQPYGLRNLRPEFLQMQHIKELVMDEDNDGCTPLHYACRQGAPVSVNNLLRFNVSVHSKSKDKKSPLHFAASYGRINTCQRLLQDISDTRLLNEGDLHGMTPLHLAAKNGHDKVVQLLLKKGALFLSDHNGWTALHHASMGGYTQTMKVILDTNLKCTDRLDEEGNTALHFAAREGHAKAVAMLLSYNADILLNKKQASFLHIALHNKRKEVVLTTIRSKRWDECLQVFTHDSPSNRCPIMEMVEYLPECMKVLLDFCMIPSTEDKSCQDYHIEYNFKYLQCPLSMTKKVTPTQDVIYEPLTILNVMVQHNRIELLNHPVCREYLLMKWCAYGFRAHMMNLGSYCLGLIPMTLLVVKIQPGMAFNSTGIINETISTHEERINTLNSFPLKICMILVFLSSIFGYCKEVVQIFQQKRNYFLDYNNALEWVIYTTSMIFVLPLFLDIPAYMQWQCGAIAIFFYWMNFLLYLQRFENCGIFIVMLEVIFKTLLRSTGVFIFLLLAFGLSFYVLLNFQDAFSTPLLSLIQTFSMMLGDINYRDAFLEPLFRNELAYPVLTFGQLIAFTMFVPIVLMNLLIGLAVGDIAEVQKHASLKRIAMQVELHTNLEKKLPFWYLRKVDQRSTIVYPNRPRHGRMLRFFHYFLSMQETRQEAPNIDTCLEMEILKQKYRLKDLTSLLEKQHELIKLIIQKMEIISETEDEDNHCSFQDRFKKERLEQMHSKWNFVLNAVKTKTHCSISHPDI
Transient receptor potential cation channel subfamily A member 1 (Homo sapiens), sequence (O75762 whole entry): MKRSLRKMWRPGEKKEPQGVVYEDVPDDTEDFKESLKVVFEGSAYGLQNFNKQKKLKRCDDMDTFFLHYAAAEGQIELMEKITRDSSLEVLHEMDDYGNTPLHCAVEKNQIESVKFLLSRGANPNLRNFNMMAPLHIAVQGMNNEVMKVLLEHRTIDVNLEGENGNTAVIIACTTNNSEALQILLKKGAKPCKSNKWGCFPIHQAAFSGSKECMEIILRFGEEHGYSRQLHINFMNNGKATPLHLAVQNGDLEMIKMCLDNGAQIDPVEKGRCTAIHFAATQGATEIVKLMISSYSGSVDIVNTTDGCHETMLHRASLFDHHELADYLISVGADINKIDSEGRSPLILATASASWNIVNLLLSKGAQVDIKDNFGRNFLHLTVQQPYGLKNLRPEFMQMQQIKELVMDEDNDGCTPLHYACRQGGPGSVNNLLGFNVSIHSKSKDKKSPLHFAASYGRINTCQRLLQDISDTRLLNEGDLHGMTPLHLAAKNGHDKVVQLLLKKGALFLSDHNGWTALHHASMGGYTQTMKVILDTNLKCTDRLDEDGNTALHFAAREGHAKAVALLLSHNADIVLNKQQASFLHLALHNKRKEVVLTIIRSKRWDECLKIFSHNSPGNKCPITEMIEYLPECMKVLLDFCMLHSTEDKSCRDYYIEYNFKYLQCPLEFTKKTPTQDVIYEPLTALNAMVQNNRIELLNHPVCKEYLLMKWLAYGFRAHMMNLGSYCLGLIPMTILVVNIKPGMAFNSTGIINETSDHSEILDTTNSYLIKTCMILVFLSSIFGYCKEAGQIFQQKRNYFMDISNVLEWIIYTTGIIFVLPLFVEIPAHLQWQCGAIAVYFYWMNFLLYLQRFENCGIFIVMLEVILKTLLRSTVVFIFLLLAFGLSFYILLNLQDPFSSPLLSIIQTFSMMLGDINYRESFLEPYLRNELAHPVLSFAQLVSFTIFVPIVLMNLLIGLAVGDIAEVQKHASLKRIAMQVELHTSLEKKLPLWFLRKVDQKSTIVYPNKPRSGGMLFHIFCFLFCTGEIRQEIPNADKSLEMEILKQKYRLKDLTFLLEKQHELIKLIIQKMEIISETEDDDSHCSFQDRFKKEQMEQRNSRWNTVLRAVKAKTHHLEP
T1 sequence (Q6RI86 whole entry): as the sequence (Q6RI86 whole entry) above

Work on `O=C/C=C/c1ccccc1` [CINNAMALDEHYDE] yielded an Activity (Spinal cord [1]) of 23.7 fmol/g, an Activity (Spinal cord [2]) of 118.5 fmol/g and an Activity (Esophagus [3]) of 5.8 fmol/g. For the same molecule, the Activity (Esophagus [4]) was 93.2 fmol/g, the Activity (Esophagus [5]) was 19.2 fmol/g and the Activity (Esophagus [6]) was 17.8 fmol/g. The Activity (Esophagus [7]) was 6.3 fmol/g, the Activity (Esophagus [8]) was 31.5 fmol/g and the Activity (Spinal cord [9]) was 63.8 fmol/g. For the same molecule, the Activity (Spinal cord [10]) was 34.5 fmol/g, the Activity (Spinal cord [11]) was 720.4 fmol/g and the Activity (Spinal cord [12]) was 160.5 fmol/g.
`CC12CCC(CC1=O)C2(C)C` (stereo not drawn) was tested, and the Activity (Mus musculus [13]) was “Active”.
For `Oc1cc2c(cc1O)CN(C(=S)NCCc1ccc(Cl)cc1)CCC2`, the Activity [14] was “Active”, the Activity (Mus musculus [15]) was “Active” and the Activity (Rattus norvegicus [16]) was “Active”.
`CCCCCC(O)/C=C/C=O` (stereo not drawn) [4-HYDROXYNON-2-ENAL] was tested, and the Activity (Spinal cord [17]) was “Active”, the EC50 [18] was 27 µM and the Activity [19] was “inactive”. For the same molecule, the Activity [20] was “Active”, the Activity [21] was “Active” and the EC50 [22] was 77 µM. For the same molecule, the Activity [23] was “Active”, the Activity [24] was “Active” and the Activity [25] was “inactive”. The Activity [26] was “inactive”, the Activity [27] was “inactive” and the Activity [28] was “Active”. For the same molecule, the Activity (Rattus norvegicus [29]) was “Dose-dependent effect”, the Activity (Mus musculus [30]) was “Dose-dependent effect” and the Activity (Mus musculus [31]) was “Dose-dependent effect”. The Activity (Mus musculus [32]) was “inactive”, the Activity (Mus musculus [33]) was “Active” and the Activity (Mus musculus [34]) was “Active”. The Activity (Mus musculus [35]) was “inactive”, the Activity (Mus musculus [36]) was “inactive” and the Activity (Spinal cord [37]) was “Active”. The Activity (Esophagus [38]) was “Active”, the Activity (Esophagus [39]) was “Active” and the Activity (Rattus norvegicus [40]) was “Dose-dependent effect”. The Activity (Rattus norvegicus [41]) was “inactive”, the Activity (Rattus norvegicus [42]) was “inactive” and the Activity (Rattus norvegicus [43]) was “Active”.
